Source: ChEMBL document CHEMBL1127647, “Synthesis and antiviral activities of 8-alkynyl-, 8-alkenyl-, and 8-alkyl-2'-deoxyadenosine analogues” (1994)
≈ marks a conversion by molar mass, not a printed value.

Assays:
Assay type in all cases: functional
Human alphaherpesvirus 1 = assay: Minimum inhibitory concentration required for antiviral activity to reduce TK-HSV-1 (B2006) induced cytopathicity in human embryonic skin-muscle cells (ESM)
Outline: (§1)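 Endpoint is the compound concentration that reduces virus-induced cytopathicity in the host cell monolayer by 50%.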

HEL [1] = assay: Minimum inhibitory concentration to reduce cytopathicity by 50% in proliferation of human embryonic lung cells (HEL)
Outline: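 Host cell toxicity is read as the compound concentration that reduces HEL cell proliferation by 50%.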

[2] = system: Respiratory syncytial virus; assay: Minimum inhibitory concentration required for antiviral activity to reduce Respiratory syncytial virus (RSV) (Long) induced cytopathicity in human carcinoma cells (HeLa); outline: as §1
HEL [3] = assay: Minimum inhibitory concentration required for antiviral activity to reduce Varicella Zoster virus (VZV) (Oka) induced cytopathicity in human embryonic lung cells (HEL)
HeLa = assay: Minimum inhibitory concentration to reduce cytopathicity by 50% in morphology of human carcinoma cells (HeLa)
Outline: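 Cytotoxicity endpoint is the minimum compound concentration that causes a microscopically detectable alteration of normal host cell morphology.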

HEL [4] = assay: Minimum inhibitory concentration required for antiviral activity to reduce TK Varicella Zoster virus (VZV) (07/1) induced cytopathicity in human embryonic lung cells (HEL)
MDCK [5] = assay: Minimum inhibitory concentration required for antiviral activity to reduce influenza B virus (Singapore) induced cytopathicity in Madin-Darby canine kidney cells (MDCK); details: Canis lupus familiaris; outline: as §1
MDCK [6] = assay: Minimum inhibitory concentration required for antiviral activity to reduce Influenza A virus (Ishikawa) induced cytopathicity in Madin-Darby canine kidney cells (MDCK); details: Canis lupus familiaris; outline: as §1
ESM = assay: Minimum inhibitory concentration to reduce cytopathicity by 50% in morphology of human embryonic skin-muscle cells (ESM)
MDCK [7] = assay: Minimum inhibitory concentration to reduce cytopathicity by 50% in morphology of Madin-Darby canine kidney cells (MDCK); details: Canis lupus familiaris
[8] = system: Vesicular stomatitis virus; assay: Minimum inhibitory concentration required for antiviral activity to reduce Vesicular stomatitis virus (VSV) induced cytopathicity in human embryonic skin-muscle cells (ESM); outline: as §1
HEL [9] = assay: Minimum inhibitory concentration required for antiviral activity to reduce Cytomegalovirus (CMV) (Davis) induced cytopathicity in human embryonic lung cells (HEL); outline: as §1
Vaccinia virus = assay: Minimum inhibitory concentration required for antiviral activity to reduce Vaccinia virus (VV) induced cytopathicity in human embryonic skin-muscle cells (ESM); details: Orthopoxvirus vaccinia; outline: as §1
HEL [10] = assay: Minimum inhibitory concentration required for antiviral activity to reduce Cytomegalovirus (CMV) (AD-169) induced cytopathicity in human embryonic lung cells (HEL); outline: as §1

| SMILES | MIC (Human alphaherpesvirus 1) | MIC (HEL [1]) | MIC [2] | MIC (HEL [3]) | MIC (HeLa) | MIC (HEL [4]) | MIC (MDCK [5]) | MIC (MDCK [6]) | MIC (ESM) | MIC (MDCK [7]) | MIC [8] | MIC (HEL [9]) | MIC (Vaccinia virus) | MIC (HEL [10]) |
| --- | --- | --- | --- | --- | --- | --- | --- | --- | --- | --- | --- | --- | --- | --- |
| CCc1nc2c(N)ncnc2n1[C@H]1C[C@H](O)[C@@H](CO)O1 | 300 µg/mL (≈ 1070 µM) | > 200 µg/mL | > 200 µg/mL | > 100 µg/mL | > 200 µg/mL | 55 µg/mL (≈ 197 µM) | > 200 µg/mL | > 200 µg/mL | > 400 µg/mL | > 200 µg/mL | > 400 µg/mL | 70 µg/mL (≈ 251 µM) | > 400 µg/mL | 70 µg/mL (≈ 251 µM) |
| CCCC#Cc1nc2c(N)ncnc2n1[C@H]1C[C@H](O)[C@@H](CO)O1 | 100 µg/mL (≈ 315 µM) | 10 µg/mL (≈ 31.5 µM) | > 100 µg/mL | 40 µg/mL (≈ 126 µM) | 100 µg/mL (≈ 315 µM) | 20 µg/mL (≈ 63 µM) | > 100 µg/mL | 30 µg/mL (≈ 94.5 µM) | 400 µg/mL (≈ 1260 µM) | 100 µg/mL (≈ 315 µM) | 70 µg/mL (≈ 221 µM) | 10 µg/mL (≈ 31.5 µM) | 150 µg/mL (≈ 473 µM) | 10 µg/mL (≈ 31.5 µM) |
| CC#Cc1nc2c(N)ncnc2n1[C@H]1C[C@H](O)[C@@H](CO)O1 | 150 µg/mL (≈ 519 µM) | 40 µg/mL (≈ 138 µM) | > 200 µg/mL | 40 µg/mL (≈ 138 µM) | > 200 µg/mL | 40 µg/mL (≈ 138 µM) | > 200 µg/mL | > 200 µg/mL | > 400 µg/mL | > 200 µg/mL | 150 µg/mL (≈ 519 µM) | 20 µg/mL (≈ 69.1 µM) | 300 µg/mL (≈ 1040 µM) | 20 µg/mL (≈ 69.1 µM) |
| CCCc1nc2c(N)ncnc2n1[C@H]1C[C@H](O)[C@@H](CO)O1 | > 300 µg/mL | 170 µg/mL (≈ 580 µM) | > 200 µg/mL | 20 µg/mL (≈ 68.2 µM) | > 200 µg/mL | 7 µg/mL (≈ 23.9 µM) | > 200 µg/mL | > 200 µg/mL | > 400 µg/mL | > 200 µg/mL | 400 µg/mL (≈ 1360 µM) | 20 µg/mL (≈ 68.2 µM) | 70 µg/mL (≈ 239 µM) | 20 µg/mL (≈ 68.2 µM) |
| CCCCCc1nc2c(N)ncnc2n1[C@H]1C[C@H](O)[C@@H](CO)O1 | > 100 µg/mL | 30 µg/mL (≈ 93.3 µM) | > 100 µg/mL | 20 µg/mL (≈ 62.2 µM) | 100 µg/mL (≈ 311 µM) | 20 µg/mL (≈ 62.2 µM) | > 100 µg/mL | > 100 µg/mL | > 200 µg/mL | 100 µg/mL (≈ 311 µM) | 70 µg/mL (≈ 218 µM) | 10 µg/mL (≈ 31.1 µM) | 150 µg/mL (≈ 467 µM) | 10 µg/mL (≈ 31.1 µM) |
| NC(=O)c1ncn([C@@H]2O[C@H](CO)[C@@H](O)[C@H]2O)n1 [RIBAVIRIN] | > 300 µg/mL |  |  |  |  |  |  |  | > 400 µg/mL |  | > 400 µg/mL |  | 70 µg/mL (≈ 287 µM) |  |
| CCCCCCCc1nc2c(N)ncnc2n1[C@H]1C[C@H](O)[C@@H](CO)O1 | > 40 µg/mL | 13 µg/mL (≈ 37.2 µM) | 20 µg/mL (≈ 57.2 µM) | 10 µg/mL (≈ 28.6 µM) | 100 µg/mL (≈ 286 µM) | 6 µg/mL (≈ 17.2 µM) | > 100 µg/mL | 20 µg/mL (≈ 57.2 µM) | > 100 µg/mL | 100 µg/mL (≈ 286 µM) | > 40 µg/mL | 4 µg/mL (≈ 11.4 µM) | 20 µg/mL (≈ 57.2 µM) | 4 µg/mL (≈ 11.4 µM) |
| CCC/C=C\c1nc2c(N)ncnc2n1[C@H]1C[C@H](O)[C@@H](CO)O1 | > 100 µg/mL | 40 µg/mL (≈ 125 µM) | 100 µg/mL (≈ 313 µM) | > 50 µg/mL | > 200 µg/mL | > 50 µg/mL | > 200 µg/mL | > 200 µg/mL | ≥ 200 µg/mL | > 200 µg/mL | > 100 µg/mL | > 50 µg/mL | > 100 µg/mL | > 50 µg/mL |
| Nc1ncnc2c1ncn2[C@H]1C[C@H](O)[C@@H](CO)O1 [DEOXYADENOSINE] | > 400 µg/mL |  | 20 µg/mL (≈ 79.6 µM) | > 100 µg/mL | 200 µg/mL (≈ 796 µM) | > 100 µg/mL | > 200 µg/mL | > 200 µg/mL | > 400 µg/mL | > 200 µg/mL | > 400 µg/mL | > 100 µg/mL | > 400 µg/mL | > 100 µg/mL |
| CCCCCC#Cc1nc2c(N)ncnc2n1[C@H]1C[C@H](O)[C@@H](CO)O1 | > 100 µg/mL | 6 µg/mL (≈ 17.4 µM) | 30 µg/mL (≈ 86.9 µM) | 15 µg/mL (≈ 43.4 µM) | 100 µg/mL (≈ 290 µM) | 8 µg/mL (≈ 23.2 µM) | 100 µg/mL (≈ 290 µM) | > 100 µg/mL | > 200 µg/mL | 100 µg/mL (≈ 290 µM) | 20 µg/mL (≈ 57.9 µM) | 7 µg/mL (≈ 20.3 µM) | 7 µg/mL (≈ 20.3 µM) | 2 µg/mL (≈ 5.79 µM) |
| CCCCC/C=C\c1nc2c(N)ncnc2n1[C@H]1C[C@H](O)[C@@H](CO)O1 | > 40 µg/mL | 20 µg/mL (≈ 57.6 µM) | 14 µg/mL (≈ 40.3 µM) | 15 µg/mL (≈ 43.2 µM) | 100 µg/mL (≈ 288 µM) | 10 µg/mL (≈ 28.8 µM) | > 100 µg/mL | 12 µg/mL (≈ 34.5 µM) | > 100 µg/mL | 100 µg/mL (≈ 288 µM) | > 40 µg/mL | 20 µg/mL (≈ 57.6 µM) | 20 µg/mL (≈ 57.6 µM) | 30 µg/mL (≈ 86.4 µM) |
| C#Cc1nc2c(N)ncnc2n1[C@H]1C[C@H](O)[C@@H](CO)O1 | > 4 µg/mL | 2 µg/mL (≈ 7.27 µM) | > 4 µg/mL | 7 µg/mL (≈ 25.4 µM) | 4 µg/mL (≈ 14.5 µM) | 4 µg/mL (≈ 14.5 µM) | > 20 µg/mL | > 20 µg/mL | 10 µg/mL (≈ 36.3 µM) | 20 µg/mL (≈ 72.7 µM) | > 4 µg/mL | 4 µg/mL (≈ 14.5 µM) | > 4 µg/mL | 2 µg/mL (≈ 7.27 µM) |
| Nc1nc2c(ncn2COCCO)c(=O)[nH]1 [ACYCLOVIR] | 100 µg/mL (≈ 444 µM) | > 200 µg/mL |  |  |  |  |  |  | > 400 µg/mL |  | > 400 µg/mL | 50 µg/mL (≈ 222 µM) | > 400 µg/mL | 35 µg/mL (≈ 155 µM) |
| C/C=C\c1nc2c(N)ncnc2n1[C@H]1C[C@H](O)[C@@H](CO)O1 | > 100 µg/mL | > 50 µg/mL | > 200 µg/mL | > 50 µg/mL | > 200 µg/mL | > 50 µg/mL | > 200 µg/mL | > 200 µg/mL | ≥ 100 µg/mL | > 200 µg/mL | > 100 µg/mL | > 50 µg/mL | > 100 µg/mL | > 50 µg/mL |
| O=c1[nH]c(=O)n([C@H]2C[C@H](O)[C@@H](CO)O2)cc1/C=C/Br [BRIVUDINE] | > 200 µg/mL | > 200 µg/mL |  | 0.004 µg/mL (≈ 0.012 µM) |  | > 10 µg/mL |  |  | > 400 µg/mL |  | > 400 µg/mL | 70 µg/mL (≈ 210 µM) | 2 µg/mL (≈ 6 µM) | 70 µg/mL (≈ 210 µM) |
